Laboratory results as given in ChEMBL document CHEMBL3797027, “Potent anti-proliferative actions of a non-diuretic glucosamine derivative of ethacrynic acid” (Bioorg Med Chem Lett, 2016).
Active and inactive are the calls of the source. No cut-off for these calls is given here.

Key:
[1] = test system: NCI-H1299; assay: Induction of ROS generation in human H1299 cells at 20 and 40 uM incubated for 3 hrs by DCFDA staining based fluorescence microscopy; assay type: functional, cell-based
How it was run: (§1)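 After 3 h exposure at different concentrations, DCFH-DA fluorescence was imaged by fluorescence microscopy. H2O2 (25 µM) served as positive control. In some wells, cells were pretreated with 3 mM N-acetylcysteine before compound addition.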

[2] = test system: HCT-116; assay: Induction of ROS generation in human HCT116 cells at 20 and 40 uM incubated for 3 hrs after pre-incubation with 3 mM NAC for 1 hr by DCFDA staining based fluorescence microscopy; assay type: functional, cell-based; how it was run: as §1
[3] = test system: NCI-H1299; assay: Increase in p21'cip1 protein expression in p53 deficient human H1299 cells at 10 to 40 uM by Western blot method; assay type: functional, cell-based
How it was run: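 H1299 (p53-null), HCT116 (p53 wild type) and MDA-MB-231 (p53 mutant) cells were treated, then lysates were immunoblotted for p53, p21, PUMA and PARP. β-Actin served as loading control.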

[4] = target: Glutathione S-transferase P (Homo sapiens) (UniProt P09211); assay: Inhibition of GSTP1 in human H1299 cells assessed as reduction in GST-pi activity pre-incubated for 3 hrs followed by chlorodinitrobenzene and reduced glutathione addition by photometric assay
[5] = test system: MDA-MB-468; assay: Potency index, ratio of IC50 for ethacrynic acid to IC50 for test compound for cytotoxic activity against human MDA-MB-468 cells assessed as inhibition of cell proliferation incubated for 72 hrs by MTT assay; assay type: functional

Chain of Glutathione S-transferase P (Homo sapiens) (P09211 2-210 limits assumed): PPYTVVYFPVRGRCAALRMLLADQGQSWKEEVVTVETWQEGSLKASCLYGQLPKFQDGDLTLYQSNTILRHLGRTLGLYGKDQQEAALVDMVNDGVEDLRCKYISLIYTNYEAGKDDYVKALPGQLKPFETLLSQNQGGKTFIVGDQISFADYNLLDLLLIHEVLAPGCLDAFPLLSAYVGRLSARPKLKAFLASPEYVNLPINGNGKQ

**Q.** What does the source list for `C=C(CC)C(=O)c1ccc(OCC(=O)N[C@@H]2[C@@H](O)[C@H](O)[C@@H](CO)O[C@H]2O)c(Cl)c1Cl`?
**A.** Activity [1]: Active; Activity [2]: inactive; Activity [3]: Active; Activity [4]: Dose-dependent effect; Ratio IC50 [5]: 3
